In data set [1] the test system is BMDM. Description: Immunostimulatory activity in C57BL/6 mouse BMDM assessed as increase in IL-6 production at 20 ug/ml after 6 to 72 hrs by ELISA. Format: functional, cell-based. In a few lines:
(§1)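 Bone marrow macrophages from wild-type C57BL/6 mice (0.5 × 10^6/well) were grown for 24 h, then given fresh medium containing compound at 20 μg/mL for 6, 24, 48 and 72 h. Three independent experiments were run, means ± SD.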
In general terms: In an ELISA, binding on a coated surface is turned into a signal by an enzyme label.

Data set [2] has as its system BMDM. Kind of data set: Immunostimulatory activity in C57BL/6 mouse BMDM assessed as increase in IL-2 production at 20 ug/ml after 6 to 72 hrs by immunoassay. The data set is classed as functional, cell-based. Put shortly:
as §1

For data set [3], the system named is BMDM. Kind of data set: Immunostimulatory activity in C57BL/6 mouse BMDM assessed as increase in IL-4 production at 20 ug/ml after 6 to 72 hrs by immunoassay. Format: functional, cell-based. Put shortly: as §1
Data set [4] concerns BMDM. Description: Immunostimulatory activity in C57BL/6 mouse BMDM assessed as increase in IL-5 production at 20 ug/ml after 6 to 72 hrs by immunoassay. The data set is classed as functional, cell-based. Put shortly:
as §1

Data set [5] relates to BMDM. Kind of data set: Immunostimulatory activity in C57BL/6 mouse BMDM assessed as increase in IL-10 production at 20 ug/ml after 6 to 72 hrs by immunoassay. Format: functional, cell-based. In a few lines: as §1
For data set [6], the system named is BMDM. Description: Immunostimulatory activity in C57BL/6 mouse BMDM assessed as increase in IL-12 production at 20 ug/ml after 6 to 72 hrs by immunoassay. The data set is classed as functional, cell-based. Put shortly:
as §1

Data set [7] has as its system BMDM. Description: Immunostimulatory activity in C57BL/6 mouse BMDM assessed as increase in IFN-gamma production at 20 ug/ml after 6 to 72 hrs by immunoassay. Format: functional, cell-based. Put shortly:
as §1

In data set [8] the test system is BMDM. Description: Immunostimulatory activity in C57BL/6 mouse BMDM assessed as increase in GM-CSF production at 20 ug/ml after 6 to 72 hrs by immunoassay. The data set is classed as functional, cell-based. In a few lines:
as §1

The test system of data set [9] is BMDM. Kind of data set: Immunostimulatory activity in C57BL/6 mouse BMDM assessed as increase in MHC-class 2 production at 20 ug/ml after 6 to 72 hrs by flow cytometric method. Format: functional, cell-based. Put shortly:
(§2)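 C57BL/6 BMDM (0.5 × 10^6/well) were stimulated with compound at 20 μg/mL for 6, 24, 48 and 72 h. Cells were then stained with phycoerythrin-conjugated anti-CD40, anti-CD80 or anti-CD86, plus allophycocyanin-conjugated anti-MHC class II. Isotype antibodies set nonspecific binding, and cells were analysed by flow cytometry. Three independent experiments were run.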
A general note: Flow cytometry measures light scatter and fluorescence of single cells or particles in a stream.

In data set [10] the test system is BMDM. Description: Immunostimulatory activity in C57BL/6 mouse BMDM assessed as increase in CD40 production at 20 ug/ml after 6 to 72 hrs by flow cytometric method. The data set is classed as functional, cell-based. Put shortly:
as §2

Data set [11] has as its system BMDM. Kind of data set: Immunostimulatory activity in C57BL/6 mouse BMDM assessed as increase in CD80 production at 20 ug/ml after 6 to 72 hrs by flow cytometric method. The data set is classed as functional, cell-based. Put shortly: as §2
For data set [12], the system named is BMDM. Description: Immunostimulatory activity in C57BL/6 mouse BMDM assessed as increase in CD86 production at 20 ug/ml after 6 to 72 hrs by flow cytometric method. The data set is classed as functional, cell-based. In a few lines:
as §2

For data set [13], the system named is THP-1. Kind of data set: Immunostimulatory activity in human THP1 cells assessed as increase in IL-8 production at 20 ug/ml after 6 to 72 hrs by ELISA. Format: functional, cell-based. Put shortly: (§3)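 THP-1 cells (0.5 × 10^6/well) were grown in RPMI/10% FBS for 24 h, then given fresh medium containing compound at 20 μg/mL for 6, 24, 48 and 72 h. Cell-free supernatants were assayed for IL-8 and IL-6 by ELISA, and for IL-10, IFN-γ and TNF-α by a human Th1/Th2 multiplex bead immunoassay. Results were pooled from three independent experiments, means ± SD.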

Data set [14] deals with THP-1. Kind of data set: Immunostimulatory activity in human THP1 cells assessed as increase in IL-10 production at 20 ug/ml after 6 to 72 hrs by immunoassay. Format: functional, cell-based. Put shortly: as §3
The subject of data set [15] is THP-1. Kind of data set: Immunostimulatory activity in human THP1 cells assessed as increase in TNF-alpha production at 20 ug/ml after 6 to 72 hrs by immunoassay. The data set is classed as functional, cell-based. In a few lines:
as §3

Data set [16] concerns THP-1. Description: Immunostimulatory activity in human THP1 cells assessed as increase in IL-6 production at 20 ug/ml after 6 to 72 hrs by ELISA. The data set is classed as functional, cell-based. Put shortly: as §3
In data set [17] the test system is THP-1. Kind of data set: Immunostimulatory activity in human THP1 cells assessed as increase in IFN-gamma production at 20 ug/ml after 6 to 72 hrs by immunoassay. Format: functional, cell-based. In a few lines: as §3
The subject of data set [18] is THP-1. Description: Cytotoxicity against human THP1 cells assessed as decrease in cell viability at 0.1 to 20 ug/ml after 6 to 48 hrs by SRB assay. Format: cell-based. Put shortly:
(§4)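 THP-1 cells and C57BL/6 wild-type bone marrow-derived macrophages were kept in RPMI with 10% FBS, penicillin and streptomycin at 37 °C and 5% CO2. BMDM medium also contained gentamycin. Cells were exposed to compound at 20, 10, 1 and 0.1 μg/mL, and viability was read with a colorimetric assay.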

A short description of data set [19]: Cytotoxicity against C57BL/6 mouse BMDM assessed as decrease in cell viability at 20 ug/ml after 6 to 48 hrs by SRB assay. Format: cell-based. In a few lines:
as §4
For orientation: The SRB assay estimates cell density from bound dye.

Structures are written as SMILES. Activity calls are given as the source filed them. The calls are words filed in the database; no cut-off is given here.

Take `C=CCCCNC(=O)[C@H]1O[C@@H](OC[C@H]2OC(O)[C@H](NC(=O)C[C@H](O)CCCCCCCCCCC)[C@@H](OC(=O)C[C@H](O)CCCCCCCCCCC)[C@@H]2O)[C@H](NC(=O)C[C@@H](CCCCCCCCCCC)OC(=O)CCCCCCCCCCC)[C@@H](OC(=O)C[C@@H](CCCCCCCCCCC)OC(=O)CCCCCCCCCCCCC)[C@@H]1OP(=O)(O)O` (some centres undefined): the result in data set [1], in data set [13], in data set [14], in data set [15], in [16] and in data set [17] was Active. Besides, the outcome in [2], in [3], in data set [4], in [5], in data set [6] and in [7] was inactive. The outcome in data set [8], in data set [9], in data set [10], in [11] and in data set [12] was inactive. Also, the Activity entry is “Non-Toxic” in data set [18] and “Toxic” in [19].

(Values after ChEMBL document CHEMBL4052816, “Development of Clickable Monophosphoryl Lipid A Derivatives toward Semisynthetic Conjugates with Tumor-Associated Carbohydrate Antigens” (J Med Chem, 2017).)
